Values after ≈ are worked out from the molar mass of the structure shown. Active and inactive are the calls of the source. No cut-off for these calls is given here.
Tested on: Staphylococcus aureus
Assay: Antibacterial activity against Staphylococcus aureus
Type: functional
Details: not given
In the case of `O=Nc1c(C(F)(F)F)n[nH]c1-c1ccccc1`, the MIC is reported as 31.2 µg/mL (≈ 129 µM).

Tested on: Microsporum canis
Assay: Antifungal activity against Microsporum canis
Type: functional
Details: not given
For `O=Nc1c(C(F)(F)F)n[nH]c1-c1ccccc1`, the MIC was over 200 µg/mL.

Tested on: Rattus norvegicus
Assay: Antiinflammatory activity in rat model of carrageenan-induced paw edema assessed as inhibition of hind paw swelling at 15 mg/kg, ip measured after 1 hr relative to control
Type: functional
Details: not given
In the case of `O=Nc1c(C(F)(F)F)n[nH]c1-c1ccccc1`, the inhibition is reported as “inactive”.

Tested on: Shigella flexneri
Assay: Antibacterial activity against Shigella flexneri
Type: functional
Details: not given
Work on `O=Nc1c(C(F)(F)F)n[nH]c1-c1ccccc1` yielded an MIC of 31.2 µg/mL (≈ 129 µM).

Tested on: Epidermophyton floccosum
Assay: Antifungal activity against Epidermophyton floccosum
Type: functional
Details: not given
For `O=Nc1c(C(F)(F)F)n[nH]c1-c1ccccc1`, the MIC was over 200 µg/mL.

Tested on: Streptococcus pyogenes
Assay: Antibacterial activity against Streptococcus pyogenes
Type: functional
Details: not given
For `O=Nc1c(C(F)(F)F)n[nH]c1-c1ccccc1`, the MIC was 7.8 µg/mL (≈ 32.3 µM).

Tested on: Rattus norvegicus
Assay: Analgesic activity in rat assessed as prolongation of latency period at 15 mg/kg, ip measured after 1 hr by hot-plate test relative to control
Type: functional
Details: not given
Procedure, shortened: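 Hot-plate test in rats. Compounds were given by intraperitoneal injection. Latency was read at 1 h and, for some compounds, also at 2 h after dosing. Results are expressed as % prolongation of the latent period versus vehicle-treated control. Significance was given as p-values.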
Work on `O=Nc1c(C(F)(F)F)n[nH]c1-c1ccccc1` yielded an Activity of 51.7%.

Tested on: Rattus norvegicus
Assay: Antiinflammatory activity in rat model of carrageenan-induced paw edema assessed as inhibition of hind paw swelling at 15 mg/kg, ip measured after 3 hrs relative to control
Type: functional
Details: not given
`O=Nc1c(C(F)(F)F)n[nH]c1-c1ccccc1` gave an inhibition in vivo at 15 mg/kg of 32%.

Tested on: Erythrocyte
Assay: Antioxidant activity in human erythrocytes assessed as protection against AAPH-induced hemolysis at 400 uM preincubated for 20 mins followed by AAPH addition and measured after 2 hrs by spectrophotometric method relative to control
Type: functional
Details: time 140 min, 2.333 h
Procedure, shortened: (§1)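 Erythrocyte hemolysis assay with AAPH as the free-radical initiator, testing 50 and 400 µM. Results are expressed as relative protection of membranes against oxidative damage, each the mean of two independent experiments.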
For `O=Nc1c(C(F)(F)F)n[nH]c1-c1ccccc1`, the “fold change (FC)” value was 1.05.

Tested on: Erythrocyte
Assay: Antioxidant activity in human erythrocytes assessed as protection against AAPH-induced hemolysis at 50 uM preincubated for 20 mins followed by AAPH addition and measured after 2 hrs by spectrophotometric method relative to control
Type: functional
Details: time 140 min, 2.333 h
Procedure, shortened: as §1
For `O=Nc1c(C(F)(F)F)n[nH]c1-c1ccccc1`, the “fold change (FC)” value was 0.99.

Tested on: Mycobacterium tuberculosis
Assay: Antitubercular activity against Mycobacterium tuberculosis H37Rv
Type: functional
Details: not given
Procedure, shortened: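 Mycobacterium tuberculosis strain H37Rv; minimum inhibitory concentration (MIC) taken as the lowest level needed to inhibit bacterial growth; isoniazid and pyrazinamide served as reference drugs.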
With `O=Nc1c(C(F)(F)F)n[nH]c1-c1ccccc1` the MIC was 0.36 µg/mL (≈ 1.49 µM).

Tested on: NHDF
Assay: Cytotoxicity against HDF cells
Type: cell-based, Homo sapiens
Details: Homo sapiens, NHDF; read-out: IC50
`O=Nc1c(C(F)(F)F)n[nH]c1-c1ccccc1` showed an IC50 of 1420 nM.

Tested on: not listed separately
Assay: Selectivity index, ratio of IC50 for HDF cells to IC50 for human HeLa cells
Type: toxicity
Details: HDF cells versus HeLa cells, read-out: Ratio IC50
`O=Nc1c(C(F)(F)F)n[nH]c1-c1ccccc1` showed a selectivity ratio of 0.76.

Tested on: Rattus norvegicus
Assay: Antiinflammatory activity in rat model of carrageenan-induced paw edema assessed as inhibition of hind paw swelling at 15 mg/kg, ip measured after 5 hrs
Type: functional, organism-based
Details: not given
With `O=Nc1c(C(F)(F)F)n[nH]c1-c1ccccc1` the Activity was “Active”.

Tested on: Staphylococcus aureus
Assay: Antibacterial activity against methicillin resistant Staphylococcus aureus
Type: functional
Details: not given
`O=Nc1c(C(F)(F)F)n[nH]c1-c1ccccc1` showed an MIC of 62.5 µg/mL (≈ 259 µM).

Tested on: Nannizzia gypsea
Assay: Antifungal activity against Trichophyton gypseum
Type: functional
Details: not given
With `O=Nc1c(C(F)(F)F)n[nH]c1-c1ccccc1` the MIC was over 200 µg/mL.

Tested on: not listed separately
Assay: Antioxidant activity assessed as AAPH scavenging activity by measuring residual fluorescence at 10 uM measured at 1 min interval for 30 mins by ORAC fluorescein assay relative to control
Type: functional
Details: not given
Procedure, shortened: (§2)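 ORAC-FL assay with fluorescein as the probe and AAPH as the peroxyl radical generator. The loss of fluorescence over time was followed, and the result is given as % fluorescence restored at 10 and 50 µM. Each value is the mean of two independent experiments.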
With `O=Nc1c(C(F)(F)F)n[nH]c1-c1ccccc1` the Activity was -80.4%.

Tested on: Pseudomonas aeruginosa
Assay: Antibacterial activity against Pseudomonas aeruginosa
Type: functional
Details: not given
Work on `O=Nc1c(C(F)(F)F)n[nH]c1-c1ccccc1` yielded an MIC of 125 µg/mL (≈ 518 µM).

Tested on: Escherichia coli
Assay: Antibacterial activity against Escherichia coli
Type: functional
Details: not given
Work on `O=Nc1c(C(F)(F)F)n[nH]c1-c1ccccc1` yielded an MIC of 62.5 µg/mL (≈ 259 µM).

Tested on: Serratia marcescens
Assay: Antibacterial activity against Serratia marcescens
Type: functional
Details: not given
For `O=Nc1c(C(F)(F)F)n[nH]c1-c1ccccc1`, the MIC was 62.5 µg/mL (≈ 259 µM).

Tested on: Trichophyton rubrum
Assay: Antifungal activity against Trichophyton rubrum
Type: functional
Details: not given
Work on `O=Nc1c(C(F)(F)F)n[nH]c1-c1ccccc1` yielded an MIC of over 200 µg/mL.

Tested on: not listed separately
Assay: Antioxidant activity assessed as AAPH scavenging activity by measuring residual fluorescence at 50 uM measured at 1 min interval for 30 mins by ORAC fluorescein assay relative to control
Type: functional
Details: not given
Procedure, shortened: as §2
`O=Nc1c(C(F)(F)F)n[nH]c1-c1ccccc1` gave an Activity of -119%.

Tested on: Trichophyton tonsurans
Assay: Antifungal activity against Trichophyton tonsurans
Type: functional
Details: not given
With `O=Nc1c(C(F)(F)F)n[nH]c1-c1ccccc1` the MIC was over 200 µg/mL.

Tested on: not listed separately
Assay: Antioxidant activity assessed as trolox equivalent of ABTS radical scavenging activity measured after 1 hr by UV-vis spectrophotometric method
Type: functional
Details: not given
Procedure, shortened: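 ABTS cation-radical decolorization was read spectrophotometrically as the fall in absorbance after 1 h. Trolox was the reference. TEAC was taken as the ratio of concentration-response slopes, test/Trolox, and IC50 was also derived. Data are mean ± SEM, n = 3.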
With `O=Nc1c(C(F)(F)F)n[nH]c1-c1ccccc1` the Activity was “inactive”.

Tested on: Klebsiella pneumoniae
Assay: Antibacterial activity against Klebsiella pneumoniae
Type: functional
Details: not given
`O=Nc1c(C(F)(F)F)n[nH]c1-c1ccccc1` gave an MIC of 62.5 µg/mL (≈ 259 µM).

Tested on: Trichophyton violaceum
Assay: Antifungal activity against Trichophyton violaceum
Type: functional
Details: not given
With `O=Nc1c(C(F)(F)F)n[nH]c1-c1ccccc1` the MIC was over 200 µg/mL.

Tested on: HeLa
Assay: Cytotoxicity against human HeLa cells
Type: functional, cell-based
Details: not given
In the case of `O=Nc1c(C(F)(F)F)n[nH]c1-c1ccccc1`, the Activity is reported as “Dose-dependent effect”.

Same assay, conditions: Homo sapiens, HeLa; read-out: IC50
Compound `O=Nc1c(C(F)(F)F)n[nH]c1-c1ccccc1` has an IC50 of 1860 nM.

Tested on: Proteus vulgaris
Assay: Antibacterial activity against Proteus vulgaris
Type: functional
Details: not given
`O=Nc1c(C(F)(F)F)n[nH]c1-c1ccccc1` showed an MIC of 31.2 µg/mL (≈ 129 µM).

Tested on: Candida albicans
Assay: Antifungal activity against Candida albicans
Type: functional
Details: not given
Compound `O=Nc1c(C(F)(F)F)n[nH]c1-c1ccccc1` has an MIC of 100 µg/mL (≈ 415 µM).

Tested on: Neisseria gonorrhoeae
Assay: Antibacterial activity against Neisseria gonorrhoeae
Type: functional
Details: not given
`O=Nc1c(C(F)(F)F)n[nH]c1-c1ccccc1` showed an MIC of 62.5 µg/mL (≈ 259 µM).

Tested on: Trichophyton interdigitale
Assay: Antifungal activity against Trichophyton mentagrophytes var. interdigitale
Type: functional
Details: not given
Compound `O=Nc1c(C(F)(F)F)n[nH]c1-c1ccccc1` has an MIC of over 200 µg/mL.

Tested on: Citrobacter braakii
Assay: Antibacterial activity against Citrobacter braakii
Type: functional
Details: not given
In the case of `O=Nc1c(C(F)(F)F)n[nH]c1-c1ccccc1`, the MIC is reported as 62.5 µg/mL (≈ 259 µM).

Source: ChEMBL document CHEMBL4765448, “Multiple biological active 4-aminopyrazoles containing trifluoromethyl and their 4-nitroso-precursors: Synthesis and evaluation” (Eur J Med Chem, 2020)
